# Measurements as given in ChEMBL document CHEMBL1138476 (J Med Chem, 2009).
# Activity calls are given as the source filed them. The calls are words filed in the database; no cut-off is given here.
# Assays:
# [1] = Plasma concentration in spontaneously breathing dog at 5 mg/kg, iv after 30 mins; assay type: ADME, organism-based, Canis lupus familiaris; set-up: dose 5 mg/kg, route intravenous
# Method in brief: (§1)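 Spontaneously breathing, barbiturate-anesthetized mongrel dogs (n = 4) infused iv at 5.0 mg/kg over 6 min. Total pooled plasma concentrations taken at 6, 15, 30 and 60 min.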
# [2] = Elimination half life in chimpanzee at 1 mg/kg, po; assay type: ADME, organism-based, Pan troglodytes; set-up: dose 1 mg/kg, route oral; settings: in vivo, read-out: beta t1/2 (converted)
# Method in brief: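 Two alert chimpanzees were given 1 mg/kg po as a 1 mg/mL suspension in 50:50 (v/v) 0.5% methylcellulose and Tang orange juice containing 1% Tween-80. EDTA blood was taken predose and at 2–96 h. Bioavailability was calculated against a 0.5 mg/kg iv dose given to one animal.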
# Canis familiaris [3] = assay: Effect on respiratory function in spontaneously breathing mongrel dog assessed as change in tidal volume at 5 mg/kg after intravenous infusion for 30 mins (RVb= 6.1+/-5.6 %); assay type: functional, Canis lupus familiaris
# Rattus norvegicus [4] = assay: Toxicity in rat assessed as time spent on rotarod at 10 mg/kg, po after 1 hr by rotarod test; assay type: organism-based; set-up: dose 10 mg/kg, route oral; settings: in vivo
# Method in brief: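 Rats, n = 8 per dose, dosed po in 0.25% Methocel 1 h before testing, at 0, 1.0, 3.0, 10, 30 and 100 mg/kg. Read-out is time on rotorod (s), mean ± SEM, compared with the vehicle (zero-dose) group.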
# Canis familiaris [5] = assay: Effect on respiratory function in spontaneously breathing mongrel dog assessed as change in respiration rate at 5 mg/kg after intravenous infusion for 30 mins (RVb= -4.5+/-8.2 %); assay type: functional, Canis lupus familiaris
# Canis familiaris [6] = assay: Effect on respiratory function in spontaneously breathing mongrel dog assessed as change in respiration rate at 5 mg/kg after intravenous infusion for 60 mins (RVb= -19.5+/-16.3 %); assay type: functional, Canis lupus familiaris
# [7] = Plasma concentration in rat at 30 mg/kg, po after 5 hrs; assay type: ADME, organism-based; set-up: dose 30 mg/kg, route oral
# Method in brief: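 Rats (n = 9, renal function study) given 30 mg/kg po; plasma levels measured in a separate cohort dosed the same way, sampled at 1 and 5 h after dosing.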
# [8] = Solubility in acetone; assay type: physicochemical
# Rattus norvegicus [9] = assay: Effect on acute renal function in rat assessed as change in urine creatinine level per 100 gm body weight at 30 mg/kg, po (RVb= 16.2+/-3.3 mg/dl); assay type: functional
# [10] = Tmax in rat at 5 mg/kg, po; assay type: ADME, organism-based; set-up: dose 5 mg/kg, route oral; settings: in vivo
# Method in brief: (§2)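 Rats (n = 3) dosed iv at 1 mg/kg in 10% DMAC, 70% propylene glycol and deionized water, and orally at 5 mg/kg in 0.5% methylcellulose.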
# Substance-K receptor = molecular target: T1, Substance-K receptor (Homo sapiens, UniProt P21452); assay: Binding affinity to human neurokinin 2 receptor
# T1 sequence (P21452 whole entry): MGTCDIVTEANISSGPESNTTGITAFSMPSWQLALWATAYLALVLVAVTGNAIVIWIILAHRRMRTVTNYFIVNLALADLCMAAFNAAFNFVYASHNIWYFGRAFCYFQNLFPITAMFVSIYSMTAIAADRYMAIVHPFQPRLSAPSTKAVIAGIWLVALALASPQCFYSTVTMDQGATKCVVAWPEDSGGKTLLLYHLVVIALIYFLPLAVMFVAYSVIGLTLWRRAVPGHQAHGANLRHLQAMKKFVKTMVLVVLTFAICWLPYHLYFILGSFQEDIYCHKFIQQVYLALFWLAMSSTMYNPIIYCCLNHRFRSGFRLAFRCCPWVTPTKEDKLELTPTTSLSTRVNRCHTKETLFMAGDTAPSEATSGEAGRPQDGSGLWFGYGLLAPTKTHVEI
# Method in brief: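 Human neurokinin 2 receptor binding, contracted out as part of a broad screen.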
# Rattus norvegicus [11] = assay: Ex vivo receptor occupancy of CRF receptor in rat brain at 1 mg/kg, po by [125I]sauvagine binding and autoradiography relative to control; assay type: functional
# Method in brief: (§3)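 Rats were given 0.3, 1, 3, 10 or 30 mg/kg po in 0.25% Methocel 60 min before sacrifice. Brains were removed, sectioned and frozen at −80 °C. Ex vivo CRF receptor binding gave occupancy relative to vehicle-treated rats, reported as mean ± SEM.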
# [12] = Clearance in rat at 1 mg/kg, iv and 5 mg/kg, po; assay type: ADME, organism-based; settings: in vivo
# Method in brief: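 Rats (n = 3) received 1 mg/kg iv in 10% DMAC, 70% propylene glycol and deionized water, or 5 mg/kg orally in 0.5% methylcellulose.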
# Canis familiaris [13] = assay: Effect on respiratory function in spontaneously breathing mongrel dog assessed as change in airway resistance at 5 mg/kg after intravenous infusion for 15 mins (RVb= 27.8+/-17.9 %); assay type: functional, Canis lupus familiaris
# Rattus norvegicus [14] = assay: Effect on acute renal function in rat assessed as change in urine phosphate level per 100 gm body weight at 30 mg/kg, po (RVb= 8.7+/-2.3 mg/dl); assay type: functional
# [15] = Volume of distribution at steady state in chimpanzee at 0.5 mg/kg, iv; assay type: ADME, organism-based, Pan troglodytes; set-up: dose 0.5 mg/kg, route intravenous; settings: in vivo, read-out: Vdss
# Method in brief: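 Single chimpanzee given 0.5 mg/kg iv over 10 min (0.2 mL/kg) in 10% DMAC, 70% propylene glycol and deionized water. EDTA blood taken predose, at 6, 15 and 30 min, and at 2 to 96 h.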
# Canis familiaris [16] = assay: Effect on respiratory function in spontaneously breathing mongrel dog assessed as change in respiration rate at 5 mg/kg after intravenous infusion for 6 mins (RVb= -8.3+/-8.3 %); assay type: functional, Canis lupus familiaris
# [17] = Elimination half life in chimpanzee at 0.5 mg/kg, iv; assay type: ADME, organism-based, Pan troglodytes; set-up: dose 0.5 mg/kg, route intravenous; settings: in vivo, read-out: beta t1/2 (converted)
# Method in brief: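 One chimpanzee received 0.5 mg/kg iv over 10 min (0.2 mL/kg) in 10% DMAC, 70% propylene glycol and deionized water. Blood was drawn into EDTA predose and at 6, 15, 30 min and 2, 4, 6, 9, 12, 24, 36, 48, 72 and 96 h.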
# Rattus norvegicus [18] = assay: Anxiolytic activity in rat assessed as increase in time spent on open arm at 30 mg/kg, po by elevated plus-maze test; assay type: functional, organism-based; set-up: dose 30 mg/kg
# Method in brief: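 Rat elevated plus maze: percent of test time spent in the open arms. Oral dosing in 0.25% Methocel 60 min before testing; n = 12 per dose, mean ± SEM. Analysed by ANOVA followed by Fisher's LSD comparisons against vehicle.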
# [19] = Plasma concentration in spontaneously breathing dog at 5 mg/kg, iv after 6 mins; assay type: ADME, organism-based, Canis lupus familiaris; set-up: dose 5 mg/kg, route intravenous; method in brief: as §1
# Rattus norvegicus [20] = assay: Ex vivo receptor occupancy of CRF receptor in rat brain at 10 mg/kg, po by [125I]sauvagine binding and autoradiography relative to control; assay type: functional; method in brief: as §3
# [21] = Volume of distribution at steady state in rat at 1 mg/kg, iv and 5 mg/kg, po; assay type: ADME, organism-based; settings: in vivo, read-out: Vdss; method in brief: as §2
# Rattus norvegicus [22] = assay: Anxiolytic activity in rat assessed as decrease in latency to exit dark chamber at 10 mg/kg, po by defensive withdrawal test relative to untreated control; assay type: functional; set-up: scale not given: the % may be the effect or the level left
# Method in brief: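 Rat defensive withdrawal: latency to leave the dark chamber and explore the open field, maximum 900 s. Dosed orally in 0.25% Methocel 60 min before testing; n = 8 per dose, mean ± SEM. Analysed by Kruskal–Wallis followed by Mann–Whitney U against vehicle.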
# [23] = Plasma concentration in dog at 1 mg/kg after intravenous infusion for 30 mins; assay type: ADME, organism-based, Canis lupus familiaris; set-up: dose 1 mg/kg, route intravenous
smiles,measurement,setting,value
CC[C@@H](C)Nc1nc(C)nc2c(-c3ccc(OC)nc3C)c(C)nn12 [PEXACERFONT],concentration at 0.5 h,[1],412 nM
same,half-life,[2],26 h
same,Activity,Canis familiaris [3],-15.2%
same,Time,Rattus norvegicus [4],158 s
same,Activity,Canis familiaris [5],-32.5%
same,Activity,Canis familiaris [6],-14.6%
same,concentration at 5 h,[7],4950 nM
same,solubility,[8],460 mg/mL
same,Activity,Rattus norvegicus [9],8 mg/dL
same,Tmax,[10],0.75 h
same,IC50,Substance-K receptor,4.9 µM
same,Activity,Rattus norvegicus [11],26%
same,clearance,[12],17.9 mL/min/kg
same,Activity,Canis familiaris [13],9%
same,Activity,Rattus norvegicus [14],4.6 mg/dL
same,Vd,[15],4.2 L/kg
same,Activity,Canis familiaris [16],37.5%
same,half-life,[17],30 h
same,Activity,Rattus norvegicus [18],Active
same,concentration at 0.1 h,[19],1790 nM
same,Activity,Rattus norvegicus [20],69%
same,Vd,[21],14.9 L/kg
same,Activity,Rattus norvegicus [22],65%
same,concentration at 0.5 h,[23],473 nM
